The text below walks through data of ChEMBL document CHEMBL1629490, “Synthesis and anti-inflammatory evaluation of novel mono-carbonyl analogues of curcumin in LPS-stimulated RAW 264.7 macrophages” (Eur J Med Chem, 2010).

pIC50: −log10 of the molar value. The source made the active and inactive calls. The rule behind the calls is not given here.

For data set [1], the system named is RAW264.7. Briefly: Antiinflammatory activity in mouse RAW264.7 cells assessed as inhibition of LPS-induced TNF alpha production at 10 uM after 2 hrs by ELISA. Type of data set: functional. Conditions: for inhibition at 10 µM: RAW264.7, 2 h. The procedure, abridged:
(§1)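 RAW 264.7 cells were grown in DMEM with 10% heat-inactivated FBS and penicillin/streptomycin at 37 °C with 5% CO2, plated at 4.0 × 10^5/plate overnight, and pretreated for 2 h with compound at 10 µM (DMSO stock; vehicle control). LPS (0.5 µg/ml) was added for 22 h. TNF-α and IL-6 in the medium were measured by ELISA, normalized to cell protein, and expressed as % of LPS control. Values are mean ± SE of 3–5 independent experiments.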
In general terms: In an ELISA, binding on a coated surface is turned into a signal by an enzyme label.

Data set [2] concerns RAW264.7. Nature of the data set: Antiinflammatory activity in mouse RAW264.7 cells assessed as inhibition of LPS-induced IL-6 production at 10 uM after 2 hrs by ELISA. Type of data set: functional. The following applies: for inhibition at 10 µM: RAW264.7, 2 h. The procedure, abridged: as §1
Data set [3] relates to RAW264.7. Nature of the data set: Antiinflammatory activity in mouse RAW264.7 cells assessed as inhibition of LPS-induced TNF alpha production after 2 hrs by ELISA. In kind it is functional, cell-based. The following applies: RAW264.7, 2 h.
Data set [4] has as its system RAW264.7. Nature of the data set: Antiinflammatory activity in mouse RAW264.7 cells assessed as inhibition of LPS-induced IL-6 production after 2 hrs by ELISA. In kind it is functional, cell-based. Conditions: RAW264.7, 2 h.
The subject of data set [5] is RAW264.7. Nature of the data set: Cytotoxicity against mouse RAW264.7 cells. In kind it is cell-based.
The subject of data set [6] is RAW264.7. Briefly: Antiinflammatory activity in mouse RAW264.7 cells assessed as inhibition of LPS-induced TNF alpha production at 1 to 20 uM after 2 hrs by ELISA. In kind it is functional, cell-based. In outline:
(§2)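 Murine RAW 264.7 cells were plated at 4.0 × 10^6/plate overnight (37 °C, 5% CO2) and pretreated for 2 h with compound at 1, 2.5, 5.0, 10 and 20 µM. LPS at 0.5 µg/ml followed for 22 h. Media TNF-α and IL-6 were measured by ELISA, normalized to total cell-lysate protein, and given as % of LPS control. Values are mean ± SE of 3–5 independent experiments.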

For data set [7], the system named is RAW264.7. Briefly: Antiinflammatory activity in mouse RAW264.7 cells assessed as inhibition of LPS-induced IL-6 production at 1 to 20 uM after 2 hrs by ELISA. Type of data set: functional, cell-based. The procedure, abridged: as §2

The term inhibition denotes the relative decrease from the control value, in per cent. Consider `COc1ccc(F)c(/C=C2\CCC/C(=C\c3cc(OC)ccc3F)C2=O)c1`, for which the inhibition at 10 µM in the data set on RAW264.7 [1] is 20%. The inhibition result with RAW264.7 [2] was “Active”.

Consider `O=C1/C(=C/c2ccc(C(F)(F)F)cc2F)CCC/C1=C\c1ccc(C(F)(F)F)cc1F`, for which the inhibition entry in the data set on RAW264.7 [1] and in the data set with RAW264.7 [2] was “Active” in each case.

Take `Cc1cc(N(CCCl)CCCl)ccc1/C=C1\CC/C(=C\c2ccc(N(CCCl)CCCl)cc2C)C1=O`: in the data set with RAW264.7 [1], the inhibition result is “Active”. In the data set with RAW264.7 [2], the inhibition at 10 µM is 30%.

On to `COc1cccc(/C=C2\CC/C(=C\c3cccc(OC)c3O)C2=O)c1O`, for which the inhibition result with RAW264.7 [1] and with RAW264.7 [2] was “Active” throughout.

On to `Cc1cc(N(CCCl)CCCl)ccc1/C=C1\CCC/C(=C\c2ccc(N(CCCl)CCCl)cc2C)C1=O`, for which the inhibition result with RAW264.7 [1] and with RAW264.7 [2] was “Active” in each case.

For the compound `O=C1/C(=C/c2cccc(C(F)(F)F)c2F)CCC/C1=C\c1cccc(C(F)(F)F)c1F`, the inhibition at 10 µM in the data set with RAW264.7 [1] was above 20%. In the data set with RAW264.7 [2], the inhibition entry was “Active”.

As for `COc1cc(OC)c(OC)cc1/C=C1\CCC/C(=C\c2cc(OC)c(OC)cc2OC)C1=O`, the inhibition entry in the data set on RAW264.7 [1] and in the data set on RAW264.7 [2] was “Active” in each case.

As to `O=C(/C=C/c1ccc(N2CCCCC2)cc1)/C=C/c1ccc(N2CCCCC2)cc1`, the inhibition entry in the data set with RAW264.7 [1] was “Active”. In the data set with RAW264.7 [2], the inhibition at 10 µM came to 50%.

For `COc1cc(/C=C/C(=O)CC(=O)/C=C/c2ccc(O)c(OC)c2)ccc1O` [CURCUMIN], the inhibition at 10 µM was 35.6% in the data set on RAW264.7 [1] and 75.7% in the data set on RAW264.7 [2].

A word on the pIC50: it is the negative decadic logarithm of the IC50, by convention in mol/L. Take `CCN(CC)c1ccc(/C=C2\CC/C(=C\c3ccc(N(CC)CC)cc3)C2=O)cc1`: the inhibition at 10 µM stood at 67.5% in the data set on RAW264.7 [1] and 92.7% in the data set on RAW264.7 [2]. The results for the pIC50 with RAW264.7 [3] and with RAW264.7 [4] were 4.79 and 5.97, respectively. The Activity result in the data set with RAW264.7 [5] is on record as “Non-toxic”. In addition, the inhibition entry in the data set with RAW264.7 [6] and in the data set with RAW264.7 [7] was “Dose-dependent effect” each time.

For the compound `CCOc1ccc(Br)cc1/C=C/C(=O)/C=C/c1cc(Br)ccc1OCC`, the inhibition result in the data set on RAW264.7 [1] and in the data set on RAW264.7 [2] was “Active” throughout. In addition, the values for the pIC50 with RAW264.7 [3] and in the data set with RAW264.7 [4] were 5.20 and 5.44, respectively. The Activity result with RAW264.7 [5] is given as “Non-toxic”. The inhibition result with RAW264.7 [6] and in the data set with RAW264.7 [7] was “Dose-dependent effect” throughout.

In the case of `CCOC(OCC)c1cccc(/C=C2\CC/C(=C\c3cccc(C(OCC)OCC)c3)C2=O)c1`, the inhibition result in the data set on RAW264.7 [1] and in the data set on RAW264.7 [2] was “Active” each time.

Take `O=C1/C(=C/c2ccc(N3CCOCC3)cc2)CC/C1=C\c1ccc(N2CCOCC2)cc1`: the inhibition entry with RAW264.7 [1] and in the data set on RAW264.7 [2] was “Active” each time.

With `CCN(CC)c1ccc(/C=C/C(=O)/C=C/c2ccc(N(CC)CC)cc2)cc1`, the inhibition result in the data set with RAW264.7 [1] was “Active”. Moreover, the inhibition at 10 µM in the data set with RAW264.7 [2] was 50%.

`O=C1/C(=C/c2c(F)cccc2C(F)(F)F)CCC/C1=C\c1c(F)cccc1C(F)(F)F`: the inhibition entry in the data set with RAW264.7 [1] and in the data set on RAW264.7 [2] was “Active” in each case.

For the compound `COc1cc(OC)c(OC)cc1/C=C1\CC/C(=C\c2cc(OC)c(OC)cc2OC)C1=O`, the inhibition entry in the data set with RAW264.7 [1] and with RAW264.7 [2] was “Active” each time.

Regarding `O=C1/C(=C/c2ccc(C(F)(F)F)cc2C(F)(F)F)CCC/C1=C\c1ccc(C(F)(F)F)cc1C(F)(F)F`, the inhibition at 10 µM with RAW264.7 [1] came to 20%. In the data set on RAW264.7 [2], the inhibition entry was “Active”.

For the compound `CCOc1ccc(Br)cc1/C=C1\CC/C(=C\c2cc(Br)ccc2OCC)C1=O`, the inhibition entry with RAW264.7 [1] and in the data set with RAW264.7 [2] was “Active” throughout.

As for `O=C1/C(=C/c2ccc(N3CCCCC3)cc2)CC/C1=C\c1ccc(N2CCCCC2)cc1`, the inhibition at 10 µM in the data set with RAW264.7 [1] came out at 20%. The inhibition entry in the data set on RAW264.7 [2] was “Active”.

On to `COc1cccc(/C=C/C(=O)/C=C/c2cccc(OC)c2O)c1O`, for which the inhibition result in the data set on RAW264.7 [1] and with RAW264.7 [2] was “Active” in each case.

As to `O=C(/C=C/c1ccc(N2CCOCC2)cc1)/C=C/c1ccc(N2CCOCC2)cc1`, the results for the inhibition at 10 µM in the data set on RAW264.7 [1] and in the data set on RAW264.7 [2] were above 20% and 50%, respectively.

For the compound `COc1ccc(F)c(/C=C2\CC/C(=C\c3cc(OC)ccc3F)C2=O)c1`, the inhibition result with RAW264.7 [1] was “Active”. Besides, the inhibition at 10 µM in the data set on RAW264.7 [2] stood at 30%.

Take `Cc1cc(N(CCCl)CCCl)ccc1/C=C/C(=O)/C=C/c1ccc(N(CCCl)CCCl)cc1C`: the values for the inhibition at 10 µM with RAW264.7 [1] and in the data set with RAW264.7 [2] were 20% and 30%, respectively.

For the compound `CCN(CC)c1ccc(/C=C2\CCC/C(=C\c3ccc(N(CC)CC)cc3)C2=O)cc1`, the inhibition result in the data set on RAW264.7 [1] and in the data set on RAW264.7 [2] was “Active” each time.

`COc1cc(OC)c(OC)cc1/C=C/C(=O)/C=C/c1cc(OC)c(OC)cc1OC`: in the data set on RAW264.7 [1], the inhibition at 10 µM is above 20%. Moreover, in the data set with RAW264.7 [2], the inhibition result is “Active”.

With `O=C1/C(=C/c2ccc(N3CCOCC3)cc2)CCC/C1=C\c1ccc(N2CCOCC2)cc1`, the inhibition entry in the data set with RAW264.7 [1] and in the data set on RAW264.7 [2] was “Active” in each case.

For the compound `O=C1/C(=C/c2cccc(C(F)(F)F)c2F)CC/C1=C\c1cccc(C(F)(F)F)c1F`, the inhibition result in the data set on RAW264.7 [1] and in the data set with RAW264.7 [2] was “Active” each time.

As to `O=C1/C(=C/c2c(F)cccc2C(F)(F)F)CC/C1=C\c1c(F)cccc1C(F)(F)F`, the inhibition at 10 µM in the data set on RAW264.7 [1] was above 20%. Further, in the data set with RAW264.7 [2], the inhibition entry was “Active”.

With `COc1ccc(/C=C2\CC/C(=C\c3ccc(OC)cc3F)C2=O)c(F)c1`, the inhibition at 10 µM in the data set with RAW264.7 [1] was found to be 20%. In the data set with RAW264.7 [2], the inhibition entry was “Active”.

Regarding `CCOc1ccc(Br)cc1/C=C1\CCC/C(=C\c2cc(Br)ccc2OCC)C1=O`, the inhibition entry in the data set with RAW264.7 [1] and with RAW264.7 [2] was “Active” throughout.

Consider `COc1ccc(/C=C/C(=O)/C=C/c2ccc(OC)cc2F)c(F)c1`, for which the inhibition at 10 µM in the data set with RAW264.7 [1] is 20%; in the data set on RAW264.7 [2], 51.1%.

For `O=C(/C=C/c1c(F)cccc1C(F)(F)F)/C=C/c1c(F)cccc1C(F)(F)F`, the inhibition entry in the data set with RAW264.7 [1] is “Active”. Moreover, the inhibition at 10 µM in the data set on RAW264.7 [2] stood at 30%.

For `O=C1/C(=C/c2ccc(C(F)(F)F)cc2F)CC/C1=C\c1ccc(C(F)(F)F)cc1F`, the inhibition entry in the data set with RAW264.7 [1] and in the data set on RAW264.7 [2] was “Active” each time.

For `O=C1/C(=C/c2ccc(N3CCCCC3)cc2)CCC/C1=C\c1ccc(N2CCCCC2)cc1`, the inhibition entry in the data set with RAW264.7 [1] and in the data set with RAW264.7 [2] was “Active” in each case.
